# Results as given in ChEMBL document CHEMBL4330069, “Boosting the efficacy of anti-MRSA β-lactam antibiotics via an easily accessible, non-cytotoxic and orally bioavailable FtsZ inhibitor” (Eur J Med Chem, 2019).
# Calls of active or inactive are those of the source.
# Experiments:
# Staphylococcus aureus [1] = assay: Antibacterial activity against multidrug-resistant Staphylococcus aureus isolate 2901 by broth microdilution assay; format: functional
# Outline: (§1)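 Broth microdilution MIC per CLSI guidelines against clinical MRSA isolates, for β-lactams and test compound alone and in combination. Compounds were dissolved in DMSO. Growth was read by eye, in duplicate. FIC index = FIC(compound) + FIC(drug); synergy defined as FIC index ≤0.5.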
# Staphylococcus aureus [2] = assay: Antibacterial activity against multidrug-resistant Staphylococcus aureus isolate 254 by broth microdilution assay; format: functional; outline: as §1
# Staphylococcus aureus [3] = assay: Antibacterial activity against multidrug-resistant Staphylococcus aureus isolate 200 by broth microdilution assay; format: functional; outline: as §1
# Staphylococcus aureus [4] = assay: Antibacterial activity against multidrug-resistant Staphylococcus aureus ATCC 43300 infected in BALB/C mouse assessed as mouse survival at 50 mg/kg, ip bid measured after 5 days; format: functional, organism-based
# Staphylococcus aureus [5] = assay: Antibacterial activity against multidrug-resistant Staphylococcus aureus isolate 1136 by broth microdilution assay; format: functional; outline: as §1
# Staphylococcus aureus [6] = assay: Antibacterial activity against multidrug-resistant Staphylococcus aureus isolate 1402 by broth microdilution assay; format: functional; outline: as §1
# Staphylococcus aureus [7] = assay: Antibacterial activity against multidrug-resistant Staphylococcus aureus isolate 1344 by broth microdilution assay; format: functional; outline: as §1
# Staphylococcus aureus [8] = assay: Antibacterial activity against multidrug-resistant Staphylococcus aureus isolate 256 by broth microdilution assay; format: functional; outline: as §1
# Staphylococcus aureus [9] = assay: Antibacterial activity against multidrug-resistant Staphylococcus aureus isolate 2516 by broth microdilution assay; format: functional; outline: as §1
# Staphylococcus aureus [10] = assay: Antibacterial activity against multidrug-resistant Staphylococcus aureus isolate 358 by broth microdilution assay; format: functional; outline: as §1
# Staphylococcus aureus [11] = assay: Antibacterial activity against multidrug-resistant Staphylococcus aureus isolate 3332 by broth microdilution assay; format: functional; outline: as §1
# Staphylococcus aureus [12] = assay: Antibacterial activity against multidrug-resistant Staphylococcus aureus isolate 1749 by broth microdilution assay; format: functional; outline: as §1
# Staphylococcus aureus [13] = assay: Antibacterial activity against multidrug-resistant Staphylococcus aureus isolate 3589 by broth microdilution assay; format: functional; outline: as §1
# Staphylococcus aureus [14] = assay: Antibacterial activity against multidrug-resistant Staphylococcus aureus isolate 3411 by broth microdilution assay; format: functional; outline: as §1
# Staphylococcus aureus [15] = assay: Antibacterial activity against multidrug-resistant Staphylococcus aureus ATCC 43300 infected in BALB/C mouse assessed as mouse survival at 25 mg/kg, ip bid measured on day 4 post infection (reference value: 50%); format: functional
# Staphylococcus aureus [16] = assay: Antibacterial activity against multidrug-resistant Staphylococcus aureus isolate 1449 by broth microdilution assay; format: functional; outline: as §1
# Staphylococcus aureus [17] = assay: Antibacterial activity against multidrug-resistant Staphylococcus aureus isolate 1717 by broth microdilution assay; format: functional; outline: as §1
# Staphylococcus aureus [18] = assay: Antibacterial activity against multidrug-resistant Staphylococcus aureus isolate 3267 by broth microdilution assay; format: functional; outline: as §1
# Staphylococcus aureus [19] = assay: Antibacterial activity against multidrug-resistant Staphylococcus aureus isolate 2973 by broth microdilution assay; format: functional; outline: as §1
# Staphylococcus aureus [20] = assay: Antibacterial activity against multidrug-resistant Staphylococcus aureus isolate 417 by broth microdilution assay; format: functional; outline: as §1
# Staphylococcus aureus [21] = assay: Antibacterial activity against multidrug-resistant Staphylococcus aureus isolate 231 by broth microdilution assay; format: functional; outline: as §1
# Staphylococcus aureus [22] = assay: Antibacterial activity against multidrug-resistant Staphylococcus aureus isolate 774 by broth microdilution assay; format: functional; outline: as §1
# Staphylococcus aureus [23] = assay: Antibacterial activity against multidrug-resistant Staphylococcus aureus isolate 2895 by broth microdilution assay; format: functional; outline: as §1
# Staphylococcus aureus [24] = assay: Antibacterial activity against multidrug-resistant Staphylococcus aureus isolate 85 by broth microdilution assay; format: functional; outline: as §1
# Staphylococcus aureus [25] = assay: Antibacterial activity against multidrug-resistant Staphylococcus aureus isolate 2919 by broth microdilution assay; format: functional; outline: as §1
# Staphylococcus aureus [26] = assay: Antibacterial activity against multidrug-resistant Staphylococcus aureus isolate 2728 by broth microdilution assay; format: functional; outline: as §1
# Staphylococcus aureus [27] = assay: Antibacterial activity against multidrug-resistant Staphylococcus aureus isolate 2224 by broth microdilution assay; format: functional; outline: as §1
# Staphylococcus aureus [28] = assay: Antibacterial activity against multidrug-resistant Staphylococcus aureus isolate 3580 by broth microdilution assay; format: functional; outline: as §1
# Staphylococcus aureus [29] = assay: Antibacterial activity against multidrug-resistant Staphylococcus aureus isolate 2490 by broth microdilution assay; format: functional; outline: as §1
# Staphylococcus aureus [30] = assay: Antibacterial activity against multidrug-resistant Staphylococcus aureus isolate 757 by broth microdilution assay; format: functional; outline: as §1
# [31] = biological target: T1, Cell division protein FtsZ (Staphylococcus aureus) (UniProt P0A031); assay: Inhibition of Staphylococcus aureus N-terminal 6His-tagged FtsZ polymerization expressed in Escherichia coli BL21 (DE3) assessed as reduction in filament formation in presence of GTP by TEM analysis
# T1 sequence (whole entry): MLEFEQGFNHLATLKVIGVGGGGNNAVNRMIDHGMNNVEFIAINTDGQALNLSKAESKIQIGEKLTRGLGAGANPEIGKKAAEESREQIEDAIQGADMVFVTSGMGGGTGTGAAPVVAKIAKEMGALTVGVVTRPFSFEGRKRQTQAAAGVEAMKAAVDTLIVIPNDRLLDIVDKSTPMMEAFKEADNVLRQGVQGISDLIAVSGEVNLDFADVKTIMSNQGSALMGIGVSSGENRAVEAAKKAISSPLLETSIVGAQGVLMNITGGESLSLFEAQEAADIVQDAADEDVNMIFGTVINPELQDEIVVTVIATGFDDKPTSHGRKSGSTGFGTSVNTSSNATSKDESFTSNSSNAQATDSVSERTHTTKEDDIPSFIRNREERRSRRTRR
# Outline: (§2)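 Purified S. aureus FtsZ was incubated with GTP and compound at 0, 50 or 100 µM. Filaments were then imaged by transmission electron microscopy.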
# [32] = biological target: T1, Cell division protein FtsZ (Staphylococcus aureus); assay: Inhibition of Staphylococcus aureus N-terminal 6His-tagged FtsZ polymerization expressed in Escherichia coli BL21 (DE3) assessed as short strands at 100 uM in presence of GTP by TEM analysis; outline: as §2
# Staphylococcus aureus [33] = assay: Synergistic bactericidal activity against Staphylococcus aureus ATCC BAA-41 at 1 to 16 times MIC in presence of methicillin up to 24 hrs by time kill assay; format: functional, organism-based
# Outline: (§3)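 Colony of strain grown 16 h in CA-MH broth at 37 °C with shaking, diluted 100-fold and grown to mid-log (OD595 0.8), then set at 5×10^5 CFU/mL. […] Sampled at 0, 2.5, 5, 7.5, 21, 24 h, diluted and plated on drug-free CA-MH agar, 24 h at 37 °C; triplicates.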
# [34] = biological target: T1, Cell division protein FtsZ (Staphylococcus aureus); assay: Inhibition of Staphylococcus aureus N-terminal 6His-tagged FtsZ polymerization expressed in Escherichia coli BL21 (DE3) at 100 uM relative to control
# Outline: (§4)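 Purified S. aureus FtsZ polymerization with GTP, followed as light scattering (absorbance 600 nm) over time. Compound was tested at 12.5–100 µM against a 1% DMSO vehicle, and inhibition was read at 500 s. Triplicate.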
# Staphylococcus aureus [35] = assay: Antibacterial activity against Staphylococcus aureus ATCC BAA-41 at […] after 24 hrs by time kill assay; format: functional, organism-based
# Outline: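 Time-kill assay. S. aureus BAA-41 was grown in CA-MH broth to mid-log phase (OD595 0.8), then diluted to 5×10^5 CFU/mL. […] Samples were taken at 0–24 h and plated on drug-free CA-MH agar for 24 h. Triplicates.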
# [36] = biological target: T1, Cell division protein FtsZ (Staphylococcus aureus); assay: Inhibition of Staphylococcus aureus N-terminal 6His-tagged FtsZ GTPase expressed in Escherichia coli BL21 (DE3) at 100 uM
# [37] = biological target: T1, Cell division protein FtsZ (Staphylococcus aureus); assay: Inhibition of Staphylococcus aureus N-terminal 6His-tagged FtsZ polymerization expressed in Escherichia coli BL21 (DE3) at 50 uM relative to control; outline: as §4
# Staphylococcus aureus [38] = assay: Synergistic antibacterial activity against Staphylococcus aureus ATCC BAA-41 at 1 to 16 times MIC in presence of methicillin after 21 hrs by time kill assay; format: functional, organism-based; outline: as §3
# [39] = biological target: T1, Cell division protein FtsZ (Staphylococcus aureus); assay: Inhibition of Staphylococcus aureus N-terminal 6His-tagged FtsZ polymerization expressed in Escherichia coli BL21 (DE3) assessed as thin strands at 100 uM in presence of GTP by TEM analysis; outline: as §2
# [40] = biological target: T1, Cell division protein FtsZ (Staphylococcus aureus); assay: Inhibition of Staphylococcus aureus N-terminal 6His-tagged FtsZ polymerization expressed in Escherichia coli BL21 (DE3); outline: as §4
# [41] = biological target: T1, Cell division protein FtsZ (Staphylococcus aureus); assay: Inhibition of Staphylococcus aureus N-terminal 6His-tagged FtsZ polymerization expressed in Escherichia coli BL21 (DE3) at 25 uM relative to control; outline: as §4
# [42] = biological target: T1, Cell division protein FtsZ (Staphylococcus aureus); assay: Inhibition of Staphylococcus aureus N-terminal 6His-tagged FtsZ polymerization expressed in Escherichia coli BL21 (DE3) assessed as reduced strands at 100 uM in presence of GTP by TEM analysis; outline: as §2
# [43] = biological target: T1, Cell division protein FtsZ (Staphylococcus aureus); assay: Inhibition of Staphylococcus aureus N-terminal 6His-tagged FtsZ polymerization expressed in Escherichia coli BL21 (DE3) assessed as single strands at 100 uM in presence of GTP by TEM analysis; outline: as §2
structure (smiles),measurement,setting,value
CO/N=C(\C(=O)N[C@@H]1C(=O)N2C(C(=O)O)=C(COC(N)=O)CS[C@H]12)c1ccco1 [CEFUROXIME],MIC,Staphylococcus aureus [1],16 µg/mL
same,MIC,Staphylococcus aureus [2],1020 µg/mL
same,MIC,Staphylococcus aureus [3],2 µg/mL
same,Activity,Staphylococcus aureus [4],inactive
same,MIC,Staphylococcus aureus [5],512 µg/mL
same,MIC,Staphylococcus aureus [6],16 µg/mL
same,MIC,Staphylococcus aureus [7],256 µg/mL
same,MIC,Staphylococcus aureus [8],256 µg/mL
same,MIC,Staphylococcus aureus [9],512 µg/mL
same,MIC,Staphylococcus aureus [10],2 µg/mL
same,MIC,Staphylococcus aureus [11],512 µg/mL
same,MIC,Staphylococcus aureus [12],16 µg/mL
same,MIC,Staphylococcus aureus [13],512 µg/mL
same,MIC,Staphylococcus aureus [14],1020 µg/mL
same,Activity,Staphylococcus aureus [15],70%
same,MIC,Staphylococcus aureus [16],2 µg/mL
same,MIC,Staphylococcus aureus [17],16 µg/mL
same,MIC,Staphylococcus aureus [18],256 µg/mL
same,MIC,Staphylococcus aureus [19],8 µg/mL
same,MIC,Staphylococcus aureus [20],1020 µg/mL
same,MIC,Staphylococcus aureus [21],1020 µg/mL
same,MIC,Staphylococcus aureus [22],1020 µg/mL
same,MIC,Staphylococcus aureus [23],64 µg/mL
same,MIC,Staphylococcus aureus [24],8 µg/mL
same,MIC,Staphylococcus aureus [25],16 µg/mL
same,MIC,Staphylococcus aureus [26],16 µg/mL
same,MIC,Staphylococcus aureus [27],8 µg/mL
same,MIC,Staphylococcus aureus [28],1020 µg/mL
same,MIC,Staphylococcus aureus [29],32 µg/mL
same,MIC,Staphylococcus aureus [30],32 µg/mL
CCCCCCCCCNc1ccc(F)c(C(N)=O)c1F,inhibition,[31],Dose-dependent effect
same,inhibition,[32],Active
same,Activity,Staphylococcus aureus [33],Active
same,inhibition,[34],47%
same,Activity,Staphylococcus aureus [35],inactive
same,inhibition,[36],inactive
same,inhibition,[37],39%
same,Activity,Staphylococcus aureus [38],Active
same,inhibition,[39],Active
same,inhibition,[40],Dose-dependent effect
same,inhibition,[41],34%
same,inhibition,[42],Active
same,inhibition,[43],Active
